Activity calls are given as the source filed them. The rule behind the calls is not given here.
Legend:
[1] = test system: Rattus norvegicus; assay: Toxicity in thyroidectomized rat assessed as T3 activity at 37.5 mg/kg, ip measured after 6 hrs; assay type: organism-based; set-up: dose 37.5 mg/kg, route intraperitoneal; conditions: in vivo
Method in brief: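 Thyroidectomized rats, 4 per group, dosed ip at 5, 20 and 37.5 mg/kg in 4% DMSO, 15% PEG-400 and 81% of 30% HPBCD in phosphate buffer. Cardiac α-MHC hnRNA was measured 6 h post-dose and expressed relative to euthyroid or T3-treated full activity. Plasma exposure was measured at 6 h.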

[2] = test system: Caco-2; assay: Permeability from apical to basolateral side of human Caco2 cells; assay type: ADME, cell-based
[3] = Half life in rat at 5 mg/kg, iv; assay type: ADME, organism-based; set-up: dose 5 mg/kg, route intravenous; conditions: in vivo
Method in brief: (§1)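 Rat pharmacokinetics after a 5 mg/kg dose given iv, or given orally as a suspension. Values are means with SD from N = 3 rats.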

[4] = test system: Rattus norvegicus; assay: Cmax in rat at 5 mg/kg, po; assay type: ADME, organism-based; set-up: dose 5 mg/kg, route oral; conditions: in vivo; method in brief: as §1
[5] = test system: Mus musculus; assay: Antidyslipidemic activity in diet-induced obese C57Bl/6J mouse model assessed as reduction in cholesterol level at 0.3 to 10 mg/kg, po administered daily for 23 days; assay type: functional, organism-based
Method in brief: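 C57Bl/6J mice aged six weeks were fed a high fat diet for 34 weeks. Body weight and food intake were monitored. BMD and body composition were assessed on day 22, and laboratory assessments were made at study end.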

[6] = species on record: Rattus norvegicus; assay: Toxicity in hypercholesterolemic rat model assessed as effect on central thyroid axis; assay type: organism-based; conditions: in vivo
[7] = species on record: Oryctolagus cuniculus; assay: Toxicity in hypercholesterolemic rabbit model assessed as effect on TSH level; assay type: organism-based; conditions: in vivo
[8] = test system: Homo sapiens; assay: Toxicity in healthy human with mildly elevated LDL-C level assessed as central thyroid axis dysfunction at 5 to 200 mg, po qd for 2 weeks by multiple ascending dose study; assay type: organism-based; conditions: in vivo, 336 h
Method in brief: (§2)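 Multiple ascending dose study lasting 2 weeks, run after a single ascending dose study. Healthy subjects with LDL-C >110 mg/dL took oral doses once daily from 5 to 200 mg. Safety, thyroid axis measures (free T4, free T3, TSH), heart rate, QT and liver enzymes were monitored. Lipid changes were compared with placebo.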

[9] = test system: Homo sapiens; assay: Toxicity in healthy human with mildly elevated LDL-C level assessed as effect on effect on liver enzymes at 5 to 200 mg, po qd for 2 weeks by multiple ascending dose study; assay type: organism-based; conditions: in vivo, 336 h
Method in brief: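 Multiple ascending dose study after single ascending dose study. Healthy subjects with LDL-C >110 mg/dL received once daily oral doses of 5 to 200 mg for 2 weeks. Safety and tolerability were assessed, covering QT interval, heart rate, vital signs and liver enzymes.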

[10] = test system: Homo sapiens; assay: Toxicity in healthy human with mildly elevated LDL-C level assessed as reversible reduction in free T4 level at 200 mg, po qd for 2 weeks; assay type: organism-based; set-up: scale not given: the % may be the effect or the level left; conditions: in vivo, 336 h
Method in brief: (§3)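 Healthy subjects with LDL-C >110 mg/dL received once daily oral doses for 2 weeks in a multiple ascending dose study. Free T3, free T4 and TSH were compared with placebo.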

[11] = test system: Homo sapiens; assay: Toxicity in healthy human with mildly elevated LDL-C level assessed as effect on TSH level at 100 to 200 mg, po qd for 2 weeks; assay type: organism-based; conditions: in vivo, 336 h; method in brief: as §3
[12] = test system: Homo sapiens; assay: Antidyslipidemic activity in healthy human with mildly elevated LDL-C level assessed as reduction in triglyceride at 50 to 200 mg, po qd for 2 weeks by multiple ascending dose study relative to placebo control; assay type: functional; set-up: scale not given: the % may be the effect or the level left; method in brief: as §2
[13] = Plasma concentration in thyroidectomized rat at 20 mg/kg, ip measured after 6 hrs; assay type: ADME, organism-based; set-up: dose 20 mg/kg, route intraperitoneal
Method in brief: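 Thyroidectomized rats were dosed intraperitoneally at 5, 20 or 37.5 mg/kg, with 4 rats per group. Vehicle was 4% DMSO, 15% PEG-400 and 81% of 30% HPBCD in phosphate buffer. Cardiac α-MHC hnRNA, in arbitrary units, and plasma concentration were measured 6 h after dosing. Comparators were untreated thyroidectomized rats and euthyroid rats.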

permeability [2]: 1.37 ×10⁻⁶ cm/s
half-life [3]: 3.4 h
Cmax [4]: 1710 ng/mL
concentration at 6 h [13]: 57 µM
Compound: CC(C)c1cc(Oc2c(Cl)cc(-n3nc(C#N)c(=O)[nH]c3=O)cc2Cl)n[nH]c1=O [RESMETIROM]
Activity [1]: 0%
Activity [5]: Active
Activity [6]: Non-toxic
Activity [7]: Non-toxic
Activity [8]: Non-toxic
Activity [9]: Non-toxic
Activity [10]: 20%
Activity [11]: Non-toxic
Activity [12]: <=60%
